DSG3 Ab inh: human desmoglein-3 autoantibody binding inhibition. AID 588358. 0.48% of 310,000 active. P32926. binding (percent of control), % at 10 µM. DSG3-coupled beads, scFv-anti-DSG3-GFP binding, flow cytometry; active compounds read low;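 active = binding more than 3 SD below its plate's average and above zero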;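 note: hits lower antibody fragment binding to DSG3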
Target sequence (P32926 whole entry, looked up, the tested form may be a part): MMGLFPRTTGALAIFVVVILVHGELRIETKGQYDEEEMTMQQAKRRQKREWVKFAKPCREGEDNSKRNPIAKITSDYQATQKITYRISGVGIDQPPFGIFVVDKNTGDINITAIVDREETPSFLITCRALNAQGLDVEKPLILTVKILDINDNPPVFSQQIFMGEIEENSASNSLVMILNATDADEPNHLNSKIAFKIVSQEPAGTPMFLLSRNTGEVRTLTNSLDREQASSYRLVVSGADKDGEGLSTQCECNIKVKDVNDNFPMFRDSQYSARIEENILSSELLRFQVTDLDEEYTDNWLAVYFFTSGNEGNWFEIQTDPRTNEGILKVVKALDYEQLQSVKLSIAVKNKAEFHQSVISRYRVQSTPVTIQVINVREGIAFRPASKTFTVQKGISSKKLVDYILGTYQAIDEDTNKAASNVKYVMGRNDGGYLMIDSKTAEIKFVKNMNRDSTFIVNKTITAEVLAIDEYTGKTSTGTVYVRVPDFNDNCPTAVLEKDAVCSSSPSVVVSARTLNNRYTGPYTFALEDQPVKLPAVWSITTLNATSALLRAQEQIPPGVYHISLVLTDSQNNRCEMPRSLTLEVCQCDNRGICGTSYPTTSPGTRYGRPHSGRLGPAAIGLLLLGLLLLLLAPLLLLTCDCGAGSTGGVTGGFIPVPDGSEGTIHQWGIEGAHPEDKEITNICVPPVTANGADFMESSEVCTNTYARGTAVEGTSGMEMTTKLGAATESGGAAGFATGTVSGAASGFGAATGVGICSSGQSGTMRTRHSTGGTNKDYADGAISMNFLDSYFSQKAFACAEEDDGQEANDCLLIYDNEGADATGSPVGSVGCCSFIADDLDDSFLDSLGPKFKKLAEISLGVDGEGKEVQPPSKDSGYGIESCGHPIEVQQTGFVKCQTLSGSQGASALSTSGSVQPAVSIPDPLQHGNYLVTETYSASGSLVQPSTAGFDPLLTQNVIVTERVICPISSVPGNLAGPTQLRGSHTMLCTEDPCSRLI
ALR H2O2 inh: inhibitors of human sulfhydryl oxidase ALR. inhibition, % (test concentration not listed). purified ALR, DTT oxidation, H2O2 HRP-luminol luminescence. AID 485317. P55789. 3.8% of 290,000 active;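 active = mean replicate inhibition above about 79%, with every replicate also reaching it, limit read from the data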
NALP1 inh: NALP1 inhibition | S. cerevisiae NALP1/ASC/caspase-1 growth, X-gal OD620, 72 h | inhibition, % at 10 µM | 0.61% of 280,000 active | AID 2071; in the data active = inhibition mostly above about 24%, no sharp cut-off; inactive = mostly below about 32%
Arr AP2 block: blocks beta-arrestin peptide binding to AP2 adaptin; 0.31% of 340,000 active; inhibition, % at 10 µM; FITC-arrestin peptide / GST-AP2 beads, flow cytometry; AP2 beta2 appendage carries R879A mutation; AID 504490;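 active = inhibition above a set limit, near 3 SD of compounds lacking own fluorescence, cut at about 54% in these data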;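 note: plate controls were DMSO wells for no effect and 5 µM unlabelled arrestin peptide for full effect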
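Test system: GST-tagged AP2 beta2-adaptin appendage (R879A) on 4 µm glutathione beads; also added: fluorescein-tagged arrestin peptide at 50 nM final; timing: 12 min plus 1 h, RT; signal: flow cytometry, FL1 (488/535 nm); read-out: percent drop in bead-associated FITC signal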
PolyA inhibitor: yeast polyadenylation inhibition | 0.02% of 300,000 active | activity score, % at 12 µM | AID 1875 | S. cerevisiae SKY197-pL101 polyadenylation reporter, beta-gal luminescence; efflux-impaired pdr1/pdr3 knockout yeast; score 100 = 6 SD above DMSO;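 active = lowest replicate activity score at least 50, where 100 means six control SD above control mean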;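 note: yeast exposed to compound for 9 h at 30 °C; higher score means more reporter readthrough which indicates perturbed polyadenylation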
NALP3 yeast inh: NALP3 inhibition in yeast; Yeast reconstituted NLRP3/ASC/caspase-1, beta-gal luminescence, 24 h; inhibition, % at 10 µM; 0.39% of 330,000 active; AID 2825;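 active = inhibition of 50% or more; inactive = inhibition below 50%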;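 note: plate controls were induced DMSO wells for no effect and uninduced yeast grown without galactose for full effect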
Active calls of the source: *; u = inconclusive; x = not tested or not shown. An excerpt weighted towards active compounds, which were near 4.6% of everything screened.

SMILES | DSG3 Ab inh | ALR H2O2 inh | NALP1 inh | Arr AP2 block | PolyA inhibitor | NALP3 yeast inh
CCNc1ccc2c(Cl)cc(=O)oc2c1 | 99.5 | -6.4 | 20.6 | 4.5 | -6.4 | 3.7
COc1ccc(Cl)c2sc(N3CCN(C(C)=O)CC3)nc12 | 106.2 | -68.5 | 8.7 | 1.0 | 7.2 | 9.8
O=C(Nc1nc(-c2ccccn2)cs1)c1ccc(Cl)s1 | 104.9 | 87.2* | 97.7* | -7.7 | 14.2 | -0.9
COc1ccc(S(=O)(=O)N2CCN=C2SCc2cccc(C)c2)cc1 | 114.7 | -8.0 | 23.0 | -17.9 | -18.5 | 21.0
CCCCn1c(NCc2ccc(N(C)C)cc2)nc2ccccc21 | 91.5 | 88.2* | -11.4 | 2.7 | 13.0 | 13.3
CN(CC(=O)Nc1ccccc1Cl)C(=O)C1CCN(C(=O)c2ccc(F)cc2)CC1 | x | 3.3 | x | -3.6 | x | 1.8
CC[C@]12C(=O)N(C)C[C@H]([C@@H]3C(=O)N(C)C(=O)[C@@H]31)N2C(=O)c1ccc(Cl)c(Cl)c1 | 100.2 | x | x | 7.0 | x | x
Cc1ccccc1OC(=O)n1c(=S)oc2cc(Cl)ccc21 | 111.2 | 83.1* | 30.2 | -0.3 | -1.9 | x
COc1ccccc1C1NC(c2ccccc2OC)C(C)C(=O)C1C (stereo not given) | 99.4 | x | 4.9 | 5.2 | -15.4 | 7.1
Cc1ccc(Oc2nc3ccccn3c(=O)c2/C=C(\C#N)C(=O)NC2CCS(=O)(=O)C2)c(C)c1 (stereo not given) | 104.7 | 83.8* | 5.0 | -3.7 | 15.9 | 16.9
CCN(CC)c1cccc(OCC(=O)N(C)CCC#N)c1 | 86.7 | 97.7* | 11.2 | 12.6 | 8.4 | -2.5
N=C(N)SCc1ccccc1Cl | 100.9 | 99.5* | 25.7 | -8.6 | 12.3 | 8.4
COCCCNC(=O)CCn1c(=O)c2ccccc2n(CC(=O)NCCC2=CCCCC2)c1=O | 67.7* | x | 15.3 | -1.9 | 2.4 | 6.8
CC(=O)Oc1c(Br)cc(N(C(C)=O)S(=O)(=O)c2ccccc2)c2ccccc12 | 108.0 | -14.4 | 12.6 | 7.7 | -19.8 | 11.7
Nc1ccc(-c2nc3cc(N)ccc3n2CCO)cc1 | 101.9 | 98.3* | x | 6.9 | 1.7 | -0.1
O=C(CCNC(=O)c1ccccc1Cl)Nc1cccc(S(=O)(=O)N2CCCC2)c1 | u | 1.3 | x | -15.5 | x | 3.7
CCC(=O)N1CCc2cc(S(=O)(=O)NCCC(=O)N3CCN(c4cccc(C)c4)C(C)C3)ccc21 (stereo not given) | 104.4 | 97.6* | 26.6 | -5.6 | 8.6 | -3.6
O=C(NC1CCCC1)c1cc(-c2ccccc2O)on1 | x | x | 24.3 | 21.5 | -8.8 | 25.9
O=C(Nc1cccc(N=Cc2cc(Br)cc(Br)c2O)c1)c1ccco1 | 111.2 | 2.8 | 65.3* | 2.6 | -55.9 | x
COc1cccc2c1NC(C(=O)O)C1CC=CC21 (stereo not given) | 13.0* | 81.3* | 24.7 | 8.4 | -2.9 | -9.3
Cc1c(NC(=O)c2ccc(=O)oc2)c(=O)n(-c2ccccc2)n1C | 102.2 | 88.2* | x | 21.8 | 7.5 | 9.5
Nc1cc(S(=O)(=O)Nc2ccccc2Cl)ccc1N1CCCC1 | 104.2 | 98.5* | -8.0 | 10.7 | -8.9 | 11.9
CCc1n[nH]c(=S)n1/N=C/c1cc(Br)c(O)c(OC)c1 | 103.0 | 68.3 | -5.2 | -9.1 | -12.2 | 4.2
Cc1ccc(CNCC(=O)Nc2ccc(N3CCOCC3)cc2)cc1 | 97.0 | 98.7* | 18.6 | -3.2 | 4.3 | 10.4
CCC(O)C1CCN(C(=O)c2cc(COc3ccc4ncccc4c3)on2)CC1 (stereo not given) | x | -9.1 | 2.0 | -10.6 | 10.6 | 11.3
SMILES | DSG3 Ab inh | ALR H2O2 inh | NALP1 inh | Arr AP2 block | PolyA inhibitor | NALP3 yeast inh
O=S1(=O)C=C(Sc2nnc(-c3ccccc3)o2)c2ccccc21 | 94.3 | 78.4* | 13.4 | 17.5 | -91.9 | 5.2
CC(=O)Nc1ccc(N2C(=O)CSC2c2cccc([N+](=O)[O-])c2)cc1 (stereo not given) | 99.4 | -17.4 | -3.4 | 13.8 | 10.4 | 12.4
O=C(NNC(=S)NCc1ccco1)c1cccs1 | 102.8 | -5.3 | 1.0 | -14.8 | 4.8 | 7.7
Cc1ccc(C(=O)CC(SCC(=O)O)c2ccc([N+](=O)[O-])cc2)cc1 (stereo not given) | 81.9 | 98.6* | -24.1 | 3.0 | -6.8 | 14.3
Cc1c(CC(=O)N2CCC(O)CC2)c(=O)oc2cc3c(cc12)CCC1(CCCCC1)O3 | 100.3 | x | x | x | x | x
COc1ccc(CC(=O)N/N=C(\C)CC(=O)Nc2ccc3c(c2)OCCO3)cc1 | x | x | 3.5 | -0.3 | 7.2 | 12.8
COc1ccc(S(=O)(=O)N(C)C[C@@H]2OCc3cnnn3CCCC(=O)N([C@@H](C)CO)C[C@@H]2C)cc1 | 104.4 | x | x | x | x | x
COc1ccc(O)c(/C=N/Nc2nc3ccccc3[nH]2)c1 | 100.5 | 98.9* | -22.8 | 5.2 | -3.3 | -4.1
O=C(NCCc1cccnc1)c1cc(COc2ccc(F)cc2Cl)on1 | x | -6.9 | 24.0 | 0.6 | 8.1 | 25.1
C=CCn1c(SCC(=O)Nc2nc(C)cs2)nnc1C(C)NC(=O)c1ccccc1Cl (stereo not given) | 99.7 | 94.3* | -10.6 | 4.4 | 2.7 | 6.8
c1ccc(CN2CCN(CCOCCOc3cccc4ccccc34)CC2)cc1 | 113.4 | -13.2 | 37.6* | -1.1 | -0.2 | 30.7
O=C(c1cc(O)c(O)c([N+](=O)[O-])c1)c1ccccc1F | 102.0 | 97.5* | x | 0.5 | x | 23.0
Nc1cc(=O)[nH]c(SCC(=O)N2CCC(Cc3ccccc3)CC2)n1 | 106.8 | -2.6 | x | -1.0 | x | 18.2
O=C(NCCCCCCNC(=O)OCc1ccccc1)OCc1ccccc1 | 6.8* | x | x | 35.0 | x | x
Cc1nn(-c2ccccc2)c(Oc2ccccc2)c1C=O | 98.5 | 9.0 | 28.6 | -0.1 | -11.2 | 21.9
CCCC(C)NC(=O)Cc1ccc(Br)cc1 (stereo not given) | x | 94.6* | 32.2 | 0.9 | 7.9 | 12.5
CCOc1ccc(NC(=S)NC(C)C(c2ccccc2)N2CCN(C)CC2)cc1 (stereo not given) | 111.4 | -10.1 | 6.5 | 8.3 | -9.2 | 18.5
CNC(=S)NNC(=O)c1cc(-c2cccnc2)nc2ccccc12 | 103.3 | 46.8 | -2.9 | -12.9 | -4.0 | 16.7
Cc1noc(C)c1COc1ccc(C(=O)OCC(N)=O)cc1 | 109.8 | -2.6 | 19.3 | -5.7 | 4.2 | 12.2
COc1ccc(-n2c(=O)c3c4c(sc3n3c(=S)[nH]nc23)CCCC4)cc1 | 103.2 | 95.7* | 11.6 | -12.8 | -14.4 | 15.5
Cc1nc(NS(=O)(=O)c2ccccc2C)c2c3c(sc2n1)CCC3 | x | 97.1* | 27.1 | x | -11.2 | 34.7
O=C(C[C@H]1C[C@@H]2c3cc(NC(=O)c4cccnc4)ccc3O[C@@H]2[C@H](CO)O1)NCc1ccncc1 | 105.8 | x | x | x | x | x
CCCCNc1nc(-c2ccccc2)nc(-n2ccnc2)n1 | 93.9 | 6.0 | 44.0* | 9.4 | -1.9 | 19.8
COc1ccc(-c2cn3c(C)c(C(=O)Nc4ccncc4)sc3n2)cc1 | 97.9 | 8.0 | -25.1 | 1.4 | -18.6 | 7.7
Nc1cc(S(=O)(=O)N2CCOCC2)ccc1N1CCCCC1 | x | 98.1* | x | -4.3 | x | 13.2
CN(c1ccccc1C(=O)N1CCN(c2ccccc2)CC1)S(C)(=O)=O | 106.4 | 87.4* | 0.2 | -0.3 | 18.4 | -0.8
COC(=O)c1c(NC(=O)/C=C/c2ccco2)sc2c1CCC2 | x | 91.7* | 31.6 | 30.6 | -6.4 | 10.2

Source: PubChem
